ChEMBL document CHEMBL2346518, “Synthesis and evaluation of nicotinamide derivative as anti-angiogenic agents” (Bioorg Med Chem Lett, 2013)
The source made the active and inactive calls.

Legend:
HUVEC [1] = experiment: Inhibition of VEGF-induced human HUVEC cell proliferation at 10 to 100 nM incubated 1 hr prior to VEGF-challenge measured after 24 hrs by BrdU incorporation assay; assay type: functional, cell-based
How it was run: (§1)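 HUVECs pretreated 1 h with compound (100 nM single point, or 10, 50, 100 nM), then VEGF 10 ng/ml for 24 h. BrdU incorporation detected with anti-BrdU monoclonal antibody and peroxidase secondary, absorbance at 450 nm. Means of three experiments ± SD. ANOVA/Dunnett.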

HUVEC [2] = experiment: Inhibition of VEGF-induced human HUVEC cell migration at 10 nM incubated 1 hr prior to VEGF-challenge measured after 24 hrs by Trans-well assay; assay type: functional, cell-based
How it was run: (§2)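 Boyden chamber with 8 μm pore membrane. HUVECs in upper chamber with compound in 0.1% EBM; VEGF 10 ng/ml in lower chamber. Cells that migrated through the pores counted after 24 h. Means of three experiments ± SD. ANOVA with Dunnett's test.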

[3] = molecular target: Vascular endothelial growth factor receptor 2 (Homo sapiens) (UniProt P35968); experiment: Inhibition of VEGF-induced VEGFR2 phosphorylation at Tyr1175 in human HUVEC cell incubated 1 hr prior to VEGF-challenge measured after 5 mins by Western blot analysis
How it was run: (§3)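 HUVECs pretreated 1 h with compound (10, 50 or 100 nM), then stimulated with VEGF 10 ng/ml. Phospho-VEGFR2 read at 5 min and phospho-Akt at 30 min by Western blot.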

Aorta = experiment: Inhibition of VEGF-induced microvessel sprouting around Sprague-Dawley rat aortic rings; assay type: functional, tissue-based
How it was run: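 Aortas from Sprague-Dawley rats cleaned of periadventitial fat and cut into 1–1.5 mm rings. Rings embedded in Matrigel with VEGF ± compound (10, 50, 100 nM); medium alone as control. Sprouts fixed and photographed after 7 days at ×100. Three independent experiments.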

HUVEC [4] = experiment: Inhibition of VEGF-induced human HUVEC cell proliferation incubated 1 hr prior to VEGF-challenge measured after 24 hrs by BrdU incorporation assay; assay type: functional, cell-based; how it was run: as §1
HUVEC [5] = experiment: Inhibition of VEGF-induced human HUVEC cell capillary tube formation incubated prior to VEGF-challenge; assay type: functional, cell-based
How it was run: (§4)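 HUVECs pretreated 1 h with compound, then seeded at 4 to 7 × 10⁴ cells on growth-factor-reduced Matrigel in EBM with or without VEGF 10 ng/ml. Tubular structures photographed after 6 h at ×100. Means of three experiments ± SD. ANOVA/Dunnett.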

HUVEC [6] = experiment: Inhibition of VEGF-induced human HUVEC cell migration at 10 to 100 nM incubated 1 hr prior to VEGF-challenge measured after 24 hrs by wound healing assay; assay type: functional, cell-based
How it was run: (§5)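 Wound made with a scraper in near-confluent HUVECs. Cells pretreated 1 h with compound (10–100 nM), then migration induced with VEGF 10 ng/ml. Wound area photographed after 24 h.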

[7] = molecular target: Vascular endothelial growth factor receptor 2 (Homo sapiens) (UniProt P35968); experiment: Inhibition of VEGF-induced VEGFR in human HUVEC cell assessed as AKT phosphorylation at Ser473 at 10 to 100 nM incubated 1 hr prior to VEGF-challenge measured after 30 mins by Western blot analysis; how it was run: as §3
[8] = molecular target: Vascular endothelial growth factor receptor 2 (Homo sapiens) (UniProt P35968); experiment: Inhibition of VEGF-induced VEGFR phosphorylation at Tyr1175 in human HUVEC cell at 10 to 100 nM incubated 1 hr prior to VEGF-challenge measured after 5 mins by Western blot analysis; how it was run: as §3
HUVEC [9] = experiment: Inhibition of VEGF-induced human HUVEC cell migration incubated 1 hr prior to VEGF-challenge measured after 24 hrs by Trans-well assay; assay type: functional, cell-based; how it was run: as §2
HUVEC [10] = experiment: Inhibition of VEGF-induced human HUVEC cell capillary tube formation at 10 to 100 nM incubated prior to VEGF-challenge; assay type: functional, cell-based; how it was run: as §4
[11] = molecular target: Vascular endothelial growth factor receptor 2 (Homo sapiens) (UniProt P35968); experiment: Inhibition of VEGF-induced VEGFR2 in human HUVEC cell assessed as AKT phosphorylation at Ser473 incubated 1 hr prior to VEGF-challenge measured after 30 mins by Western blot analysis; how it was run: as §3
HUVEC [12] = experiment: Inhibition of VEGF-induced human HUVEC cell migration incubated 1 hr prior to VEGF-challenge measured after 24 hrs by wound healing assay; assay type: functional, cell-based; how it was run: as §5
[13] = molecular target: Vascular endothelial growth factor receptor 2 (Homo sapiens) (UniProt P35968); experiment: Inhibition of VEGF-induced VEGFR2 phosphorylation at Tyr1175 in human HUVEC cell incubated 1 hr prior to VEGF-challenge measured after 5 mins by PathScan ELISA
How it was run: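 HUVECs given compound (10, 50 or 100 nM) 1 h before 5 min VEGF (10 ng/ml). VEGFR2 Tyr1175 phosphorylation measured by PathScan ELISA. Means of three experiments ± SD. ANOVA with Dunnett's post-hoc test.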

Measured: inhibition

Sequence of Vascular endothelial growth factor receptor 2 (Homo sapiens) (P35968 whole entry): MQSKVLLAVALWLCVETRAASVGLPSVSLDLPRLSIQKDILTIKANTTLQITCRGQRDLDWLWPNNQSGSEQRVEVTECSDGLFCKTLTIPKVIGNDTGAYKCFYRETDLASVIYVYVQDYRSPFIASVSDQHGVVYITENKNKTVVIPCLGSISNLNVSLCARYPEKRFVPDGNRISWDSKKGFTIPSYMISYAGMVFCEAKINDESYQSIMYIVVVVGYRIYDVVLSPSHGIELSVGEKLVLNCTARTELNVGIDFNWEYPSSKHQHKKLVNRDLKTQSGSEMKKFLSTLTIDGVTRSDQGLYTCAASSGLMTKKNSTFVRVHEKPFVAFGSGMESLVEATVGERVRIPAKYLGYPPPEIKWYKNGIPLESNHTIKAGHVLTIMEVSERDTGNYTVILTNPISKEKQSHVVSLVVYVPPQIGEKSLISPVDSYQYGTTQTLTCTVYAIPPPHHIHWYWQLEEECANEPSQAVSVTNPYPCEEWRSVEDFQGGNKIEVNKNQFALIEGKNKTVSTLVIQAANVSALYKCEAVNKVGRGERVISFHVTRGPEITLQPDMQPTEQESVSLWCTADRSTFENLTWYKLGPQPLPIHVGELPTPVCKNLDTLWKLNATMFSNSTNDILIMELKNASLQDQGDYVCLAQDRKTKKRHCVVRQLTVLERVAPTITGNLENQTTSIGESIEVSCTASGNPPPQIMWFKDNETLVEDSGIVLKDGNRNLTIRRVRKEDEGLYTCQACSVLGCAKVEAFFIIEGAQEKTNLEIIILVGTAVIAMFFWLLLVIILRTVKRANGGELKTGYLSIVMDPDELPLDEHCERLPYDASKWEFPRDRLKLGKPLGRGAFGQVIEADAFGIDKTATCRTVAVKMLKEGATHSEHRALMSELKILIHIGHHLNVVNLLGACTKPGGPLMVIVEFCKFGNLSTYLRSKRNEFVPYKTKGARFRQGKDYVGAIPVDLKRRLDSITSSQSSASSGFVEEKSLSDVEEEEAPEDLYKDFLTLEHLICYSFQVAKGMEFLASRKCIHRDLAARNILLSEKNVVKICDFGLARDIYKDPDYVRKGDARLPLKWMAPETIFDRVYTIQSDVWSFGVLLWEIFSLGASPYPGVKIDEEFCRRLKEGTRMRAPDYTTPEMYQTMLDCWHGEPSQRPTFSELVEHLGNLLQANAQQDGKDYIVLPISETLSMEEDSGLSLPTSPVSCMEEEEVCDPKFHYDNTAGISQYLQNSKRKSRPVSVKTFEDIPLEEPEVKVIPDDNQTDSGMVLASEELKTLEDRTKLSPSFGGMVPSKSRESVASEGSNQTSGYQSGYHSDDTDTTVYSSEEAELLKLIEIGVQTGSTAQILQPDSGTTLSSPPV

O=C(Nc1cccc(Cl)c1)c1cccnc1NC1CCN(Cc2ccccc2)CC1
active: HUVEC [1]

CC(c1ncnc(Cl)c1F)N1CCC(Nc2ncccc2C(=O)Nc2cccc(Cl)c2)CC1 (stereo not given)
active: HUVEC [2] | [3] Dose-dependent effect | Aorta Dose-dependent effect | HUVEC [4] Dose-dependent effect | HUVEC [5] Dose-dependent effect | HUVEC [6] Dose-dependent effect | [7] | HUVEC [1] | [8] | HUVEC [9] Dose-dependent effect | HUVEC [10] | [11] Dose-dependent effect | HUVEC [12] Dose-dependent effect | [13] Dose-dependent effect
